Measurements from ChEMBL document CHEMBL3525900, “Pharmacokinetics, distribution, and metabolism of [14C]sunitinib in rats, monkeys, and humans” (Drug Metab Dispos, 2012).

Legend:
Rattus norvegicus = assay: Apparent terminal half life as total radioactivity in female Sprague-Dawley rat plasma at 5 mg/kg, iv administered as single dose by LC/MS/MS analysis; format: ADME, organism-based; design: dose 5 mg/kg, dosed compound name [14C]Sunitinib, route intravenous; details: in vivo
In short: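 Single dose of [14C]sunitinib L-malate as free base, 50 µCi/kg. IV dose was 5 mg/kg by tail vein in 5 females. Oral dose was 15 mg/kg by gavage in 3 females and 3 males. Total radioactivity was by scintillation counting. […] Cmax was read from raw data, t½ by log-linear regression, AUC by linear trapezoidal rule.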

Cynomolgus monkey [1] = assay: Tmax as total radioactivity in female cynomolgus monkey plasma at 6 mg/kg, po administered as single dose by LC/MS/MS analysis; format: ADME, organism-based, Macaca fascicularis; design: dose 6 mg/kg, dosed compound name [14C]Sunitinib, route oral; details: in vivo
[2] = Drug concentration in male albino rat testis assessed as radioactivity per gram of tissue at 20 mg/kg administered as single dose via gastric gavage measured after 168 hrs by autoradiographic analysis; format: ADME, organism-based; design: dose 20 mg/kg, dosed compound name [14C]Sunitinib; details: in vivo, po
[3] = Drug recovery in feces of female Sprague-Dawley rat at 15 mg/kg, po administered as single dose during 0 to 72 hrs by liquid scintillation counting; format: ADME, organism-based; design: dose 15 mg/kg, dosed compound name [14C]Sunitinib, route oral; details: in vivo
Cynomolgus monkey [4] = assay: Drug recovery in cage residue of male cynomolgus monkey at 6 mg/kg, po administered as single dose during 0 to 336 hrs by liquid scintillation counting; format: ADME, organism-based, Macaca fascicularis; design: dose 6 mg/kg, dosed compound name [14C]Sunitinib, route oral; details: in vivo
Brain = assay: Drug concentration in male Lister Hooded pigmented rat brain assessed as radioactivity per gram of tissue at 20 mg/kg administered as single dose via gastric gavage measured after 24 hrs by autoradiographic analysis; format: ADME, organism-based; design: dose 20 mg/kg, dosed compound name [14C]Sunitinib; details: in vivo, po
Heart [5] = assay: Drug concentration in male Lister Hooded pigmented rat heart assessed as radioactivity per gram of tissue at 20 mg/kg administered as single dose via gastric gavage measured after 24 hrs by autoradiographic analysis; format: ADME, organism-based; design: dose 20 mg/kg, dosed compound name [14C]Sunitinib; details: in vivo, po
[6] = Drug concentration in female albino rat brown fat assessed as radioactivity per gram of tissue at 20 mg/kg administered as single dose via gastric gavage measured after 3 hrs by autoradiographic analysis; format: ADME, organism-based, Brown adipose tissue; design: dose 20 mg/kg, dosed compound name [14C]Sunitinib; details: in vivo, po
In short: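 Sprague Dawley (albino) and Lister Hooded (pigmented) rats, ca 7-8 weeks old, 179-310 g, acclimated 7 days. Single gavage dose of [14C]sunitinib L-malate (15 mg freebase/kg, 100 µCi/kg). One male and one female killed by CO2 per time point: albino at 3, 6, 24, 72, 168 h; pigmented at 24, 72, 168, 336 h. Carcasses frozen in solid CO2/hexane, 30 µm sagittal sections freeze-dried. Tissue radioactivity read by quantitative whole-body autoradiography against regression of standards, mean background subtracted.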

[7] = Drug concentration in female albino rat skeletal muscle assessed as radioactivity per gram of tissue at 20 mg/kg administered as single dose via gastric gavage measured after 3 hrs by autoradiographic analysis; format: ADME, organism-based; design: dose 20 mg/kg, dosed compound name [14C]Sunitinib; details: in vivo, po
[8] = Drug concentration in male Lister Hooded pigmented rat uveal tract assessed as radioactivity per gram of tissue at 20 mg/kg administered as single dose via gastric gavage measured after 24 hrs by autoradiographic analysis; format: ADME, organism-based; design: dose 20 mg/kg, dosed compound name [14C]Sunitinib; details: in vivo, po
[9] = Drug concentration in male Lister Hooded pigmented rat lachrymal gland assessed as radioactivity per gram of tissue at 20 mg/kg administered as single dose via gastric gavage measured after 24 hrs by autoradiographic analysis; format: ADME, organism-based; design: dose 20 mg/kg, dosed compound name [14C]Sunitinib; details: in vivo, po
Blood = assay: Drug concentration in male albino rat blood assessed as radioactivity per gram of tissue at 20 mg/kg administered as single dose via gastric gavage measured after 6 hrs by autoradiographic analysis; format: ADME, organism-based; design: dose 20 mg/kg, dosed compound name [14C]Sunitinib; details: in vivo, po
Ovary [10] = assay: Drug concentration in female albino rat ovary assessed as radioactivity per gram of tissue at 20 mg/kg administered as single dose via gastric gavage measured after 6 hrs by autoradiographic analysis; format: ADME, organism-based, Female gonad; design: dose 20 mg/kg, dosed compound name [14C]Sunitinib; details: in vivo, po
In short: (§1)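 Sprague Dawley albino rats, ca 7-8 weeks old, dosed once by gastric gavage with [14C]sunitinib L-malate (15 mg freebase/kg, 100 µCi/kg). One male and one female killed by CO2 at 3, 6, 24, 72 and 168 h. Carcasses frozen in solid CO2/hexane, embedded and cut into 30 µm sagittal sections, then freeze-dried. Radioactivity quantified by whole-body autoradiography against standards by regression, background subtracted.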

[11] = Drug concentration in male albino rat lymph node assessed as radioactivity per gram of tissue at 20 mg/kg administered as single dose via gastric gavage measured after 3 hrs by autoradiographic analysis; format: ADME, organism-based; design: dose 20 mg/kg, dosed compound name [14C]Sunitinib; details: in vivo, po
Spinal cord = assay: Drug concentration in female albino rat spinal cord assessed as radioactivity per gram of tissue at 20 mg/kg administered as single dose via gastric gavage measured after 6 hrs by autoradiographic analysis; format: ADME, organism-based; design: dose 20 mg/kg, dosed compound name [14C]Sunitinib; details: in vivo, po
[12] = Drug concentration in female albino rat uterus assessed as radioactivity per gram of tissue at 20 mg/kg administered as single dose via gastric gavage measured after 6 hrs by autoradiographic analysis; format: ADME, organism-based; design: dose 20 mg/kg, dosed compound name [14C]Sunitinib; details: in vivo, po
Adrenal [13] = assay: Drug concentration in female albino rat adrenal assessed as radioactivity per gram of tissue at 20 mg/kg administered as single dose via gastric gavage measured after 6 hrs by autoradiographic analysis; format: ADME, organism-based; design: dose 20 mg/kg, dosed compound name [14C]Sunitinib; details: in vivo, po
In short: (§2)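 Sprague Dawley (albino) rats, ca 7-8 weeks old, received a single gastric-gavage dose of [14C]sunitinib L-malate at 20 mg/kg (15 mg freebase/kg, 100 µCi/kg). One animal per sex killed by CO2 at 3, 6, 24, 72 and 168 h, then frozen in CO2/hexane. 30 µm sagittal sections were cut and freeze-dried. Radioactivity per gram quantified by whole-body autoradiography using regression against standards. LOQ 0.04–0.06 µg freebase equiv/g.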

Heart [14] = assay: Drug concentration in male albino rat heart assessed as radioactivity per gram of tissue at 20 mg/kg administered as single dose via gastric gavage measured after 3 hrs by autoradiographic analysis; format: ADME, organism-based; design: dose 20 mg/kg, dosed compound name [14C]Sunitinib; details: in vivo, po
Small intestine = assay: Drug concentration in male Lister Hooded pigmented rat small intestine assessed as radioactivity per gram of tissue at 20 mg/kg administered as single dose via gastric gavage measured after 72 hrs by autoradiographic analysis; format: ADME, organism-based; design: dose 20 mg/kg, dosed compound name [14C]Sunitinib; details: in vivo, po
Adrenal [15] = assay: Drug concentration in male albino rat adrenal assessed as radioactivity per gram of tissue at 20 mg/kg administered as single dose via gastric gavage measured after 72 hrs by autoradiographic analysis; format: ADME, organism-based; design: dose 20 mg/kg, dosed compound name [14C]Sunitinib; details: in vivo, po
[16] = Drug concentration in male albino rat pituitary gland assessed as radioactivity per gram of tissue at 20 mg/kg administered as single dose via gastric gavage measured after 72 hrs by autoradiographic analysis; format: ADME, organism-based; design: dose 20 mg/kg, dosed compound name [14C]Sunitinib; details: in vivo, po
[17] = Drug concentration in female albino rat preputial gland assessed as radioactivity per gram of tissue at 20 mg/kg administered as single dose via gastric gavage measured after 24 hrs by autoradiographic analysis; format: ADME, organism-based; design: dose 20 mg/kg, dosed compound name [14C]Sunitinib; details: in vivo, po; in short: as §1
Spleen = assay: Drug concentration in male albino rat spleen assessed as radioactivity per gram of tissue at 20 mg/kg administered as single dose via gastric gavage measured after 6 hrs by autoradiographic analysis; format: ADME, organism-based; design: dose 20 mg/kg, dosed compound name [14C]Sunitinib; details: in vivo, po
[18] = Drug concentration in female albino rat bone marrow assessed as radioactivity per gram of tissue at 20 mg/kg administered as single dose via gastric gavage measured after 24 hrs by autoradiographic analysis; format: ADME, organism-based; design: dose 20 mg/kg, dosed compound name [14C]Sunitinib; details: in vivo, po; in short: as §2
Ovary [19] = assay: Drug concentration in female albino rat ovary assessed as radioactivity per gram of tissue at 20 mg/kg administered as single dose via gastric gavage measured after 72 hrs by autoradiographic analysis; format: ADME, organism-based, Female gonad; design: dose 20 mg/kg, dosed compound name [14C]Sunitinib; details: in vivo, po; in short: as §1
[20] = Drug concentration in female Lister Hooded pigmented rat eye assessed as radioactivity per gram of tissue at 20 mg/kg administered as single dose via gastric gavage measured after 168 hrs by autoradiographic analysis; format: ADME, organism-based; design: dose 20 mg/kg, dosed compound name [14C]Sunitinib; details: in vivo, po
In short: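 Lister Hooded (pigmented) rats, ca 7-8 weeks old, acclimated 7 days, given [14C]sunitinib L-malate by gastric gavage at 20 mg/kg (15 mg freebase/kg, 100 µCi/kg). One male and one female killed by CO2 at 24, 72, 168 and 336 h. Carcasses frozen in solid CO2/hexane and embedded in frozen cellulose. 30 µm sagittal cryosections were freeze-dried. Tissue radioactivity measured by quantitative whole-body autoradiography against calibration standards, with background subtracted.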

CCN(CC)CCNC(=O)c1c(C)[nH]c(/[14CH]=C2\C(=O)Nc3ccc(F)cc32)c1C.O=C(O)C[C@H](O)C(=O)O
t1/2 lambda z (Rattus norvegicus): 10.3 h
Tmax (Cynomolgus monkey [1]): 4 h
Radiolabel recovery [2]: 0.3 ugequiv
Radiolabel recovery [3]: 71.1%
Radiolabel recovery (Cynomolgus monkey [4]): 1.9%
Radiolabel recovery (Brain): 0.06 ugequiv
Radiolabel recovery (Heart [5]): 0.43 ugequiv
Radiolabel recovery [6]: 10.63 ugequiv
Radiolabel recovery [7]: 3.97 ugequiv
Radiolabel recovery [8]: 18.79 ugequiv
Radiolabel recovery [9]: 0.94 ugequiv
Radiolabel recovery (Blood): 0.84 ugequiv
Radiolabel recovery (Ovary [10]): 11.63 ugequiv
Radiolabel recovery [11]: 8.86 ugequiv
Radiolabel recovery (Spinal cord): 0.35 ugequiv
Radiolabel recovery [12]: 6.63 ugequiv
Radiolabel recovery (Adrenal [13]): 26.74 ugequiv
Radiolabel recovery (Heart [14]): 5.58 ugequiv
Radiolabel recovery (Small intestine): 0.07 ugequiv
Radiolabel recovery (Adrenal [15]): 1.52 ugequiv
Radiolabel recovery [16]: 2.7 ugequiv
Radiolabel recovery [17]: 5.79 ugequiv
Radiolabel recovery (Spleen): 16.24 ugequiv
Radiolabel recovery [18]: 1.21 ugequiv
Radiolabel recovery (Ovary [19]): 0.09 ugequiv
Radiolabel recovery [20]: 73.04 ugequiv
